Screening data from PubChem BioAssay.
This is a sample that favours compounds with a hit; in the whole collection about 2.5% have one here.
HTRA1 inhibitor: HTRA1 (human) protease inhibition | inhibition, % at 5.96 µM | recombinant HTRA1, FP-rhodamine activity-based probe, fluorescence polarization | Q92743 | 0.5% of 340,000 active; in the data active = inhibition above about 36%;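 also: 0% = enzyme with DMSO and 100% = wells lacking enzyme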
TCR CD3 inh: human TCR-CD3 binding inhibition; TAMRA-labeled TCR probe fluorescence, biochemical; 0.37% of 360,000 active; inhibition, % at 9.4 µM;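 also: recombinant mutant TCR 2C K166C tagged with TAMRA read by polarization; 0% = receptor in buffer alone and 100% = receptor with positive control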
SIAE primary: human SIAE inhibition, primary screen; Q9HAT2; SIAE FP-Rh probe binding, fluorescence polarization; inhibition, % at 9.66 µM; 0.69% of 370,000 active; AID 1053197;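 active = inhibition above a cutoff: mean of compounds within the control limits plus 3 SD of those, cut at about 17% in these data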;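 also: 0% = plate median of compound wells and 100% = probe without SIAE protein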
ABHD4 inh: inhibits mouse alpha/beta hydrolase domain 4; inhibition, % at 8.92 µM; 0.54% of 370,000 active; purified mABHD4, FP-Rh probe fluorescence polarization;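 active = inhibition exceeding the mean over every tested compound plus 3 SD, cut at about 30% in these data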;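 also: 0% = plate median of compound wells and 100% = S159A mutant with DMSO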
Target sequence (Q8VD66 whole entry, looked up, the tested form may be a part): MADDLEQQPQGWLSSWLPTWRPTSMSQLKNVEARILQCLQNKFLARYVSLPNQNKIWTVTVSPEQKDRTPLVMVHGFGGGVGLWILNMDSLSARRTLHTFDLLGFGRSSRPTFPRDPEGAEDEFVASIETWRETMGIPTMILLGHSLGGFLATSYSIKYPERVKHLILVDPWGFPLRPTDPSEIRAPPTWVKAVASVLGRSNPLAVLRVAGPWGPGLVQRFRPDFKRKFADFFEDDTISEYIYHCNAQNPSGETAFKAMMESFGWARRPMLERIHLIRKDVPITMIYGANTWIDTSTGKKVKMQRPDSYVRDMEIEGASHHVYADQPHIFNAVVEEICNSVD
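assay system = mABHD4 protein | compound dosing = single nominal dose of 8.92 µM, 0.89% DMSO final | read-out basis = percent inhibition of probe binding, normalized to plate controls | schedule = Enzyme–compound pre-incubation 45 min, then probe 60 min, both 25 °C | detection = fluorescence polarization, excitation 525 nm, emission 598 nm, BODIPY TMR filters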
PRMT1 FP inh: inhibitors of human PRMT1; recombinant PRMT1, activity-based probe fluorescence polarization; inhibition, % at 2.79 µM; 1.3% of 370,000 active;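 active = inhibition above about 21% made by adding two undisclosed values, limit read from the data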
BSA probe FL: counter-screen for TCR-CD3 interaction inhibitors: BSA probe | shares compounds with TCR CD3 inh | inhibition, % at 9.4 µM | TAMRA-labeled BSA probe fluorescence counterscreen | AID 652035 | 10% of 1,200 active; in the data active = inhibition above about 23%;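 also: 0% = buffer low control and 100% = reference high control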
TCR-CD3 inh conf: confirmation of human TCR-CD3 interaction inhibitors. shares compounds with TCR CD3 inh. TAMRA-labeled TCR probe fluorescence binding assay. 48% of 1,200 active. inhibition, % at 9.4 µM
The depositor's hits bear a star; ! = not active in a repeat. Rule as the data show it, unless noted: active = inhibition above about 19%; inactive = the rest.

For COc1ccc(C(=O)CSc2ccc(-c3ccccc3)nn2)cc1 the results were HTRA1 inhibitor -17, TCR CD3 inh 4, SIAE primary -2, ABHD4 inh -13 and PRMT1 FP inh 1.
`CCN1CCN(Cc2ccc(NC(=O)c3ccc(C)c(NC(=O)c4c[nH]c5cc(C(F)(F)F)ccc5c4=O)c3)cc2C(F)(F)F)CC1` gave HTRA1 inhibitor -72, TCR CD3 inh 24*, SIAE primary 2, ABHD4 inh -33, PRMT1 FP inh -3, BSA probe FL 11 and TCR-CD3 inh conf 21*!.
For Cn1cccc1CC(=O)NNC(=S)NC(=O)c1ccccc1Br the results were HTRA1 inhibitor 7, TCR CD3 inh 28*, SIAE primary 4, ABHD4 inh 10, PRMT1 FP inh 3, BSA probe FL -4 and TCR-CD3 inh conf 16.
Screening CN(C)CCCN(C(=O)CCc1ccccc1)c1nc2c(F)cccc2s1 returned HTRA1 inhibitor 0, TCR CD3 inh 2, SIAE primary -1, ABHD4 inh 7 and PRMT1 FP inh 0.
Screening Cc1nc(N)sc1-c1csc(Nc2ncccn2)n1 returned HTRA1 inhibitor 16, TCR CD3 inh 20*, SIAE primary 7, ABHD4 inh 11, PRMT1 FP inh 1, BSA probe FL 15 and TCR-CD3 inh conf 20*.
COC(=O)Cn1c(=NC(=O)c2cc(-c3cccs3)nc3ccccc23)sc2cc(S(N)(=O)=O)ccc21 was read as HTRA1 inhibitor -124, TCR CD3 inh 57*, SIAE primary -64, ABHD4 inh -105, PRMT1 FP inh 1, BSA probe FL 10 and TCR-CD3 inh conf 31*.
Screening O=C(Cn1nc2ccccc2n1)N/N=C/c1cc([N+](=O)[O-])ccc1O returned HTRA1 inhibitor 3, TCR CD3 inh 26*, SIAE primary -1, ABHD4 inh 7, PRMT1 FP inh -4, BSA probe FL 5 and TCR-CD3 inh conf 26*.
`COC(=O)c1ccc(S(=O)(=O)c2ccccc2)c(N)c1` gave HTRA1 inhibitor -5, TCR CD3 inh -6, SIAE primary 2, ABHD4 inh 1 and PRMT1 FP inh 2.
Screening CN1C(=O)[C@@]2(O[C@H]3[C@H]4C=C[C@@H]([C@H]5C(=O)N(Cc6ccccc6)C(=O)[C@@H]45)N3C3=C2C(=O)CC3)c2ccccc21 returned TCR CD3 inh -8, SIAE primary 0, ABHD4 inh -8 and PRMT1 FP inh -4.
For O=C(NNC(=O)c1ccc2c(=O)n3c(nc2c1)CCC3)c1ccc(Cl)cc1 the results were HTRA1 inhibitor 1, TCR CD3 inh 4, SIAE primary 3, ABHD4 inh -4 and PRMT1 FP inh -2.
For NNC(=O)c1nc[nH]c1C(=O)Nc1ccccc1[N+](=O)[O-] the results were HTRA1 inhibitor -1, TCR CD3 inh 30*, SIAE primary 2, ABHD4 inh -1, PRMT1 FP inh 1, BSA probe FL -7 and TCR-CD3 inh conf 10.
Screening Fc1ccc(-c2n[nH]c(=S)n2N=Cc2ccc(OCc3ccccc3)cc2)cc1 returned SIAE primary -1, ABHD4 inh -9 and PRMT1 FP inh 15.
CCOc1ccccc1C(=O)Oc1cc(C)[nH]c(=O)c1[N+](=O)[O-] was read as HTRA1 inhibitor 2, TCR CD3 inh 2, SIAE primary -7, ABHD4 inh 1 and PRMT1 FP inh 0.
For CCOC(=O)C1=CCN(S(=O)(=O)c2cccc(Cl)c2)C1c1cccc(F)c1 (stereo not given) the results were TCR CD3 inh 65*, SIAE primary -6, ABHD4 inh -8, PRMT1 FP inh -1, BSA probe FL 5 and TCR-CD3 inh conf 4.
For COc1ccccc1/C=N/OCc1cc(C(C)=O)ccc1OC the results were HTRA1 inhibitor -26, TCR CD3 inh 0, SIAE primary -4, ABHD4 inh -3 and PRMT1 FP inh -2.
Cc1noc(C)c1COc1ccc(C(=O)NNC(=O)c2ccccc2O)cc1 was read as HTRA1 inhibitor 25, TCR CD3 inh 25*, SIAE primary 11, ABHD4 inh 5, PRMT1 FP inh -1, BSA probe FL -1 and TCR-CD3 inh conf 26*.
Cc1cccc(Nc2nc(-c3ccc(F)c(C)c3)cs2)n1 was read as HTRA1 inhibitor -2, TCR CD3 inh 0, SIAE primary -2, ABHD4 inh 15 and PRMT1 FP inh 1.
